A selection: hits, their analogues and other compounds. The true share with any hit is near 3.3%.
NRP1-CendR mod = NRP-1/CendR interaction modulation | O14786 | FAM-RPARPAR peptide binding to NRP-1, fluorescence polarization | inhibition, % at 25 µM | actives 0.85% (n = 360,000);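 active means inhibition or corrected inhibition above about 18%, plus a signal ratio from 0.5 to 1.5, limit read from the data, passing the limit was not always enough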
Lipid droplet = modulators of hepatic lipid droplet formation. actives 0.4% (n = 240,000). inhibition, % at 6.5 µM. AML12 mouse hepatocytes, oleate lipid droplets, BODIPY imaging;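 active means lipid droplet intensity inhibited by at least 50%, with more than 500 cells counted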
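Assay system: AML12 mouse liver cells | Compound dosing: One dose, 6.5 µM compound | Read-out basis: Droplet intensity reduction, % inhibition | Measured by: Fluorescence imaging, 20x objective, two fields per well | Schedule: Overnight treatment with compound plus oleate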
m5-HT2A agonist = agonists of mouse serotonin 5-HT2A receptor (HTR2A). CHO-K1 mHTR2A beta-arrestin complementation, luminescence; percent of 30 µM serotonin response. actives 0.66% (n = 360,000). AID 624169. activation, % at 7.6 µM;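 active means activation above a run cutoff, the mean activation of all tested compounds plus 3 SD, cut at about 14% in these data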
Target sequence (P35363 whole entry, looked up): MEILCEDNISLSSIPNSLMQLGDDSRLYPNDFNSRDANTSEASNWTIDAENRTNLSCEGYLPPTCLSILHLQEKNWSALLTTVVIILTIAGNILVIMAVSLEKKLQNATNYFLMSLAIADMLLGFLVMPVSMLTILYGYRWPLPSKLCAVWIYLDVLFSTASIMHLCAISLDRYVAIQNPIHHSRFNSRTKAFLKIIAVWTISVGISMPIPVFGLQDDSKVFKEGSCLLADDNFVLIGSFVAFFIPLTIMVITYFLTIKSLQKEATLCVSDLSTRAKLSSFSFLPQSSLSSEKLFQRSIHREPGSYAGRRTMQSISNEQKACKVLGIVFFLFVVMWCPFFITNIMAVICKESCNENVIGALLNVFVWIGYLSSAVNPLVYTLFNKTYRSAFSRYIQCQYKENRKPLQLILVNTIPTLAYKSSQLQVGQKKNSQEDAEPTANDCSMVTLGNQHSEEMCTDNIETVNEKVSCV
sPLA2-III inh = Inhibits HGIII-sPLA2 liposome hydrolysis, primary screen | QFRET BODIPY PC-A2 liposome hydrolysis, fluorescence | AID 743126 | actives 0.56% (n = 370,000) | inhibition, % at 12.2 µM | Q9NZ20;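 active means inhibition above mean plus 3 SD of compounds lying within the high and low control bounds, cut at about 19% in these data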
PfM18AAP inh = PfM18AAP enzyme inhibition | recombinant PfM18AAP, H-Glu-NHMec fluorogenic cleavage | inhibition, % at 7.35 µM | AID 1822 | actives 1.2% (n = 290,000);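 active means inhibition above the campaign mean inhibition over all tested compounds plus 3 SD, cut at about 28% in these data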
Arr AP2 block = human beta-arrestin and AP2 interaction inhibition | inhibition, % at 10 µM | FITC-arrestin peptide / GST-AP2 beads, flow cytometry; AP2 beta2 appendage carries R879A mutation | actives 0.31% (n = 340,000);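 active means inhibition above a set limit, near 3 SD of compounds lacking own fluorescence, cut at about 54% in these data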
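System: GST-AP2 R879A glutathione beads. Medium: PBS with 0.05% Tween 20 and 0.1% BSA. Also added: FITC-arrestin peptide, 50 nM. Incubation: 12 min plus 1 h, RT. Measured by: high-throughput flow cytometry of beads, ex 488, em 535 nm. Evaluation: percent drop in bead-associated FITC signal.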
Lipid drop inh = confirmation of inhibitors of hepatic lipid droplet formation | shares compounds with Lipid droplet | AML12 mouse hepatocytes, BODIPY lipid droplet imaging; droplets induced with 100 µM oleic acid | inhibition, % at 5.2 µM | actives 65% (n = 870);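 active means inhibition of lipid droplet metric at least 50%, with more than 300 cells in each of four replicates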
AML12 cytotox = toxic to AML12 mouse hepatocytes in counter-screen; actives 3% (n = 870); z-score at 5 µM; DAPI nuclear morphology cytotoxicity imaging; stronger effect = higher value; cells fed 100 µM oleate overnight; AID 463200; shares compounds with Lipid droplet; in the data active means z-score above about 6.3;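 further: compound exposure lasted overnight at 37 °C before fixation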
AML12 tox ATP = confirmation of cytotoxicity in AML12 mouse hepatocytes; AML12 mouse hepatocyte viability, ATP luminescence; cells loaded with 100 µM oleic acid; AID 463219; 530 tested, under 10 active; shares compounds with Lipid droplet; cytotoxicity, % at 50 µM;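 active means cytotoxicity above 50% in each of four replicates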;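 further: compound exposure lasted overnight at 37 °C before the ATP read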
Numbers stand for hits; n = inactive; x = not tested or not shown.

SMILES	NRP1-CendR mod	Lipid droplet	m5-HT2A agonist	sPLA2-III inh	PfM18AAP inh	Arr AP2 block	Lipid drop inh	AML12 cytotox	others
COc1ccc(Cl)cc1NC(=O)Nc1cnccn1	n	n	n	n	n	n	x	x
Cc1c(C)c2ccc(OCC(=O)NCCCN3CCCC3=O)cc2oc1=O	n	n	n	n	n	n	x	x
COC(=O)[C@]12CCCCC=C1N(CCc1ccc(OC)c(OC)c1)C(=O)[C@H](CC(=O)NCc1cccc(C(F)(F)F)c1)C2	n	x	n	n	x	x	x	x
O=C(Nc1ccccc1)c1ccc(NCC2CCCO2)c(S(=O)(=O)N2CCOCC2)c1 (stereo not given)	n	51	n	n	n	n	n	n
COc1cc(OC)cc(C(=O)NCC(=O)OCC(=O)NC2CCCc3ccccc32)c1 (stereo not given)	n	x	n	n	x	n	x	x
Cc1ccc(C2/C(=C(/O)c3cnn(-c4ccccc4)c3C)C(=O)C(=O)N2CCCN2CCOCC2)o1 (stereo not given)	x	96	x	x	n	x	n	n
CCCNC1=CC(=O)CC(C)(C)C1	n	57	n	n	n	n	n	n
CCCSc1cc(NCCOC(=O)CCC)c([N+](=O)[O-])c2nonc12	n	n	n	n	n	n	x	x
CCc1ccc(NC(=O)CNC(=O)[C@@H]2Cc3ccccc3CN2C(=O)OC(C)(C)C)cc1	n	54	n	n	n	n	76	n	AML12 tox ATP=n
COC(=O)c1cn(NC(=O)c2ccc([N+](=O)[O-])cc2Cl)c(=O)c2ccccc12	n	50	n	n	n	n	n	n
CCCOc1cccc(C(=O)NCCNC(=O)c2ccc(C)nc2)c1	n	51	n	n	n	n	83	n	AML12 tox ATP=n
Cc1csc(=O)n1CCC(=O)OCC(=O)Nc1ncc(Cl)cc1Cl	n	x	n	n	x	n	x	x
CCOC(=O)C1=CCC(c2ccc(Cl)cc2)N(S(=O)(=O)c2ccc(C)cc2)C1 (stereo not given)	n	x	n	n	x	x	x	x
Cc1ccc(/C=C/C(=O)NCC2COc3ccccc3O2)o1 (stereo not given)	n	53	n	n	n	n	n	n
COC(=O)C1=C(C)N(Cc2ccc(Br)cc2)C(=S)NC1c1cccc(OC)c1 (stereo not given)	x	x	x	n	x	x	x	x
COc1ccc(-c2c/c(=N\c3nc(-c4ccccc4)c(C)s3)c3ccccc3o2)cc1O	n	58	n	n	n	n	n	23
Cc1cc(C(O)c2ncc(-c3ccccc3C)[nH]2)ccc1F (stereo not given)	n	x	n	n	x	x	x	x
CCC(=O)NCCc1cc2cc(C)c(C)cc2[nH]c1=O	n	x	n	n	n	n	x	x
C/C(Nc1ccc(Cl)c(Cl)c1)=C1/CCOC1=O	n	x	n	n	x	x	x	x
Cc1ccc(NC(=O)N2CCC(C(=O)c3ccc(F)cc3)CC2)cc1	n	83	n	n	n	n	96	n	AML12 tox ATP=n
CCOC(=O)Nc1ccc2c(COC(=O)C(NS(=O)(=O)c3ccc(Cl)cc3)C(C)O)cc(=O)oc2c1 (stereo not given)	n	x	n	n	x	n	x	x
CCOC(=O)c1cc(NC(=O)N(C)C2CCCCC2)c(C)nc1C	n	54	n	n	n	n	81	n	AML12 tox ATP=n
COc1cc(CNc2ccc(N3CCCC3)cc2)ccc1OCc1ccccc1	n	n	n	n	n	n	x	x
CCCCC1CCC(C(=O)N(CCCC)c2c(N)n(CCCC)c(=O)[nH]c2=O)CC1 (stereo not given)	n	n	n	n	n	n	x	x
Cc1cccc(Nc2ncnc3ccccc23)c1	n	66	n	n	n	n	53	13
COc1ccccc1Nc1ccc(NC(=O)c2cccc([N+](=O)[O-])c2C)cc1	n	97	n	n	n	n	99	n	AML12 tox ATP=n
Cc1noc(C)c1C(=O)Nc1ccc(F)cc1F	n	55	n	n	n	n	n	n

Assay outcomes: PubChem BioAssay, several laboratories
